Source: ChEMBL document CHEMBL1134566, “Human thioredoxin reductase is efficiently inhibited by (2,2':6',2' '-terpyridine)platinum(II) complexes. Possible implications for a novel antitumor strategy” (J Med Chem, 2001)

Legend:
Thioredoxin reductase [1] = target: T1, Thioredoxin reductase (Homo sapiens, UniProt Q16881+Q9NNW7+Q86VQ6); test: Inhibitory concentration at 50% inhibition; type: protein assay
Summary of the method: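 Tight-binding hTrxR inhibition. Human placental TrxR (~2 nM) in 100 mM potassium phosphate, 2 mM EDTA, pH 7.4, reduced with 200 μM NADPH, then preincubated with varying inhibitor for 5 min at 25 °C (footnote says 2 min). Activity started with 3 mM DTNB and read as A412 increase. IC50 taken from dose-response curves.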

Thioredoxin reductase [2] = target: T1, Thioredoxin reductase; test: Inhibitory concentration used to inhibit the enzyme competitively with the substrate; type: protein assay
Summary of the method: (§1)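 Reversible competitive component. About 2 nM placental hTrxR with DTNB 50 μM–1 mM and a single inhibitor concentration (10 nM–1 μM) in phosphate/EDTA buffer, pH 7.4. Started with 200 μM NADPH at 25 °C, TNB formation read at 412 nm. Km' compared with Km without inhibitor; Ki = Km[I]/(Km' − Km).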

Thioredoxin reductase [3] = target: T1, Thioredoxin reductase; test: Inhibitory concentration for Km'; type: protein assay; summary of the method: as §1
Thioredoxin reductase [4] = target: T1, Thioredoxin reductase; test: Michaelis-Menten constant (Km') for DTNB (5,5'-dithiobis(2-nitrobenzoate) in the presence of the compound; type: protein assay; summary of the method: as §1
[5] = target: Glutathione reductase, mitochondrial (Homo sapiens) (UniProt P00390); test: Percent inhibition of the glutathione reductase after 2 min incubation at 10 uM inhibitory concentration
Summary of the method: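 Human glutathione reductase in 47 mM potassium phosphate, 1 mM EDTA, 200 mM KCl, pH 6.9, 100 μM NADPH. Enzyme preincubated 2 min with 10 μM compound in the assay mixture, then started with 1 mM GSSG at 25 °C. NADPH consumption followed as A340 decrease; percent inhibition versus uninhibited enzyme.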

HNO 97 cell line = test: 50% Growth inhibition on HNO97 head and neck squamous carcinoma cell lines; type: functional, cell-based
Summary of the method: (§2)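 BrdU incorporation proliferation assay. 7×10^3 cells/well in RPMI 1640 with 10% FCS, 8 replicas. Compound added 24 h after seeding at 1, 5, 10 or 20 μM, either once or three times at 24 h intervals; 67 h total incubation. BrdU (100 μM final) added 48 h after first addition. Absorbance expressed relative to untreated controls (100%). IC50 ± SD from ≥2 independent experiments.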

NCH37 = test: 50% Growth inhibition on NCH37 glioma cell lines
HNO199 cell line = test: 50% Growth inhibition on HNO199 head and neck squamous carcinoma cell lines; type: functional, cell-based; summary of the method: as §2
NCH82 = test: 50% Growth inhibition on NCH82 glioma cell lines
NCH89 = test: 50% Growth inhibition on NCH89 glioma cell lines; type: functional, cell-based; summary of the method: as §2
[6] = target: Glutathione reductase, mitochondrial (Homo sapiens) (UniProt P00390); test: Percent GR activity after exposure to 1 uM for 270 min
Summary of the method: (§3)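 NCH37 glioblastoma cells in RPMI 1640 with 10% FCS at 37 °C, 5% CO2, given compound once or as doses at 0, 24 and 48 h. Sampled at 30, 90, 270 min or 67 h. Intact cells washed in PBS and sonicated; cleared lysate assayed. TrxR used 100 μM E. coli thioredoxin, with NADPH oxidase background subtracted. GR used the GSSG/NADPH A340 assay. mU/10^6 cells given as % of untreated controls, mean of three experiments.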

Thioredoxin reductase [7] = target: T1, Thioredoxin reductase; test: Percent TrxR activity after exposure to 3x5 uM concentration at regular intervals of 0,24,48 hours for the period of 67 hours; type: functional; summary of the method: as §3
Thioredoxin reductase [8] = target: T1, Thioredoxin reductase; test: Percent TrxR activity after exposure to 1 uM for 90 mins; type: functional; summary of the method: as §3
[9] = target: Glutathione reductase, mitochondrial (Homo sapiens) (UniProt P00390); test: Percent GR activity after exposure to 5 uM for 67 hr; summary of the method: as §3
[10] = target: Glutathione reductase, mitochondrial (Homo sapiens) (UniProt P00390); test: Percent GR activity after exposure to 3x1 uM concentration at regular intervals of 0,24,48 hours for the period of 67 hours; summary of the method: as §3
Thioredoxin reductase [11] = target: T1, Thioredoxin reductase; test: Percent TrxR activity after exposure to 1 uM for 30 mins; type: functional; summary of the method: as §3
[12] = target: Glutathione reductase, mitochondrial (Homo sapiens) (UniProt P00390); test: Percent GR activity after exposure to 3x5 uM concentration at regular intervals of 0,24,48 hours for the period of 67 hours; summary of the method: as §3
Thioredoxin reductase [13] = target: T1, Thioredoxin reductase; test: Percent TrxR activity after exposure to 5 uM for 30 mins; type: functional; summary of the method: as §3
[14] = target: Glutathione reductase, mitochondrial (Homo sapiens) (UniProt P00390); test: Percent GR activity after exposure to 10 uM for 67 hr; summary of the method: as §3
Thioredoxin reductase [15] = target: T1, Thioredoxin reductase; test: Percent TrxR activity after exposure to 1 uM for 270 mins; type: functional; summary of the method: as §3
Thioredoxin reductase [16] = target: T1, Thioredoxin reductase; test: Percent TrxR activity after exposure to 3x10 uM concentration at regular intervals of 0,24,48 hours for the period of 67 hours; type: functional; summary of the method: as §3
Thioredoxin reductase [17] = target: T1, Thioredoxin reductase; test: Percent TrxR activity after exposure to 1 uM for 67h; type: functional; summary of the method: as §3
[18] = target: Glutathione reductase, mitochondrial (Homo sapiens) (UniProt P00390); test: Percent GR activity after exposure to 3x10 uM concentration at regular intervals of 0,24,48 hours for the period of 67 hours; summary of the method: as §3
Thioredoxin reductase [19] = target: T1, Thioredoxin reductase; test: Percent TrxR activity after exposure to 3x1 uM concentration at regular intervals of 0,24,48 hours for the period of 67 hours; type: functional; summary of the method: as §3
Thioredoxin reductase [20] = target: T1, Thioredoxin reductase; test: Percent TrxR activity after exposure to 5 uM for 67 hr; type: functional; summary of the method: as §3
[21] = target: Glutathione reductase, mitochondrial (Homo sapiens) (UniProt P00390); test: Percent GR activity after exposure to 1 uM for 67 hr; summary of the method: as §3
Thioredoxin reductase [22] = target: T1, Thioredoxin reductase; test: Percent TrxR activity after exposure to 10 uM for 67 hrs; type: functional; summary of the method: as §3
[23] = target: Glutathione reductase, mitochondrial (Homo sapiens) (UniProt P00390); test: Percent GR activity after exposure to 1 uM for 30 min; summary of the method: as §3
[24] = target: Glutathione reductase, mitochondrial (Homo sapiens) (UniProt P00390); test: Percent GR activity after exposure to 1 uM for 90 min; summary of the method: as §3

T1 sequence (Q86VQ6 whole entry, looked up, chain 1 of 3): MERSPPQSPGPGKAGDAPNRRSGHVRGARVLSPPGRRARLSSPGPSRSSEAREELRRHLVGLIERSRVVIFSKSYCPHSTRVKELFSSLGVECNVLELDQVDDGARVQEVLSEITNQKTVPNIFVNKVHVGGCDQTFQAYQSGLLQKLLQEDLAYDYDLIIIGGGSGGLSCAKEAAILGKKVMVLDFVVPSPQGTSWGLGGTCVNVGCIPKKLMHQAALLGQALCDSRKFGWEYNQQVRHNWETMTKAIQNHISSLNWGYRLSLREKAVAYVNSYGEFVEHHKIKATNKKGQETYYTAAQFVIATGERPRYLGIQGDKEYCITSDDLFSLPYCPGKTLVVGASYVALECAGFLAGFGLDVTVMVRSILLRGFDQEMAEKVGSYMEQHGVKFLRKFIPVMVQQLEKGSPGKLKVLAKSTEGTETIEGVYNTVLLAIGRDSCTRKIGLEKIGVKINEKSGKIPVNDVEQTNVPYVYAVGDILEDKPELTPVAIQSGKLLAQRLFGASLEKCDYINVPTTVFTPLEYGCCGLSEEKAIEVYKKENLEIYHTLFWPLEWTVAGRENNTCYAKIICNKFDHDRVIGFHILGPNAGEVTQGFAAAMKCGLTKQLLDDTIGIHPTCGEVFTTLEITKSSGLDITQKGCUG
T1 sequence (Q9NNW7 whole entry, looked up, chain 2 of 3): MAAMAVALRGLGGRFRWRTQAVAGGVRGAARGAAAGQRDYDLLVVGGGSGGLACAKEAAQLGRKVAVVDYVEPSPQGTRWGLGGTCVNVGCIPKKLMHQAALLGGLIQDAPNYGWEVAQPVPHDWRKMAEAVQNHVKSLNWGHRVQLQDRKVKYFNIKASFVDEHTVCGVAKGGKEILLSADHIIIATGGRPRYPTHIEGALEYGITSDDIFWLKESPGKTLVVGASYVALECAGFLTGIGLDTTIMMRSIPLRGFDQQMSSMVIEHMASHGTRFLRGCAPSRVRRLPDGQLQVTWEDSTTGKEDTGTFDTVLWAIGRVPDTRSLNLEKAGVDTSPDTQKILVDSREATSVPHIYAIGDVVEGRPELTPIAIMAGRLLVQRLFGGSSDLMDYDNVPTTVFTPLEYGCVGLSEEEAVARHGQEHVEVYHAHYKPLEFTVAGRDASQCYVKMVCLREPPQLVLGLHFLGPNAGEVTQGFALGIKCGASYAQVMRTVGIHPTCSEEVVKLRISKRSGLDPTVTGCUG
T1 sequence (Q16881 whole entry, looked up, chain 3 of 3): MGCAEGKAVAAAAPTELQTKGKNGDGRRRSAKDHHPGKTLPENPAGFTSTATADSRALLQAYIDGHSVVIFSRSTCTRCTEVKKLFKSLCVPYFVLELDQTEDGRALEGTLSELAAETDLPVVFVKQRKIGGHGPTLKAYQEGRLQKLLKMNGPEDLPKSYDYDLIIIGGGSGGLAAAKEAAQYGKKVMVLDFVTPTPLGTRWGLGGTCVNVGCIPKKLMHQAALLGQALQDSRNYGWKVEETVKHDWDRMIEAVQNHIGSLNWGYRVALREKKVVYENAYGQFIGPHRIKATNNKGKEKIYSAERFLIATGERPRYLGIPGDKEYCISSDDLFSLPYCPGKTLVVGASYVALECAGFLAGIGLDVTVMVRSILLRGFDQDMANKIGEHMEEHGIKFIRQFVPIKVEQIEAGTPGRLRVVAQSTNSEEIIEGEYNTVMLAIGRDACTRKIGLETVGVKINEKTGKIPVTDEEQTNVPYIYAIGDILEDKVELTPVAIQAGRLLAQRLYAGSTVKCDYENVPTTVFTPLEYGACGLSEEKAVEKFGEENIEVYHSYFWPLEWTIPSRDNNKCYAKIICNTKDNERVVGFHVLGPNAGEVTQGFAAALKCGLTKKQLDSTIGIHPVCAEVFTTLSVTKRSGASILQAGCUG
Sequence of Glutathione reductase, mitochondrial (Homo sapiens) (P00390 whole entry): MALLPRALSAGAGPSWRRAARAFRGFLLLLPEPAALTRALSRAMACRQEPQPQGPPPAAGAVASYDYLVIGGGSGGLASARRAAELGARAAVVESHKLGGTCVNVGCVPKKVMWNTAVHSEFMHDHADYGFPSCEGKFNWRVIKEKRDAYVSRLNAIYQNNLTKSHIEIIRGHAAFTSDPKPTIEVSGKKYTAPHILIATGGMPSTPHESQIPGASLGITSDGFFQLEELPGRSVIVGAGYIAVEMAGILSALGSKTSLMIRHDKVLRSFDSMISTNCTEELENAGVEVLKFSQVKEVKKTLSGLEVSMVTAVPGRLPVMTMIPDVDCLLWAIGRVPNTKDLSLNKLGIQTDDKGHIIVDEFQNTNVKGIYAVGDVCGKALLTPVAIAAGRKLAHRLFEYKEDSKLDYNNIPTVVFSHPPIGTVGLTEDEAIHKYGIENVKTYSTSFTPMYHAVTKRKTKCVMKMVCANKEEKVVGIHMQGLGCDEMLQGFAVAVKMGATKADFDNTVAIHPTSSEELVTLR

Row | IC50 (Thioredoxin reductase [1]) | Ki (Thioredoxin reductase [2]) | [I] for Km' (Thioredoxin reductase [3]) | Km' (Thioredoxin reductase [4]) | inhibition [5] | Substance | other results
1 | 3 nM | 11 nM |  |  |  | 2-Mercaptoimidazole Bis[(4'-chloro-2,2':6',2''-terpyridine)platinum (II)] Trinitrate [listing 1 of 2 here] | 
2 |  |  | 0.1 µM | 1010 µM | 20% | 2-Mercaptoimidazole Bis[(4'-chloro-2,2':6',2''-terpyridine)platinum (II)] Trinitrate [listing 2 of 2 here] | 
3 | 6 nM | 7 nM |  |  |  | 2-Mercaptopyridine (4'-chloro-2,2':6',2''-terpyridine)platinum (II) Nitrate [listing 1 of 2 here] | 
4 |  |  | 0.01 µM | 247 µM | 47% | 2-Mercaptopyridine (4'-chloro-2,2':6',2''-terpyridine)platinum (II) Nitrate [listing 2 of 2 here] | 
5 | 7 nM | 17 nM |  |  |  | 2-Mercaptopyrimidine (4'-chloro-2,2':6',2''-terpyridine)platinum (II) Nitrate [listing 1 of 2 here] | 
6 |  |  | 0.1 µM | 715 µM | 66% | 2-Mercaptopyrimidine (4'-chloro-2,2':6',2''-terpyridine)platinum (II) Nitrate [listing 2 of 2 here] | 
7 | 35 nM | 348 nM |  |  |  | 4-Mercaptoethanol-(2,2':6',2''-terpyridine)platinum (II) Nitrate [listing 1 of 2 here] | 
8 |  |  | 1 µM | 399 µM | 7% | 4-Mercaptoethanol-(2,2':6',2''-terpyridine)platinum (II) Nitrate [listing 2 of 2 here] | 
9 | 30 nM | 22 nM |  |  |  | 4-Mercaptoethanol-(2,2':6',4'-chloro,2''-terpyridine)platinum (II) Nitrate [listing 1 of 2 here] | 
10 |  |  | 1 µM | 4740 µM | 55% | 4-Mercaptoethanol-(2,2':6',4'-chloro,2''-terpyridine)platinum (II) Nitrate [listing 2 of 2 here] | 
11 | 4 nM | 5 nM |  |  |  | 4-Mercaptopyridine (4'-chloro-2,2':6',2''-terpyridine)platinum (II) Nitrate [listing 1 of 2 here] | IC50 (HNO 97 cell line): 5500 nM; IC50 (NCH37): 10500 nM; IC50 (HNO199 cell line): 9200 nM; IC50 (NCH82): 7400 nM; IC50 (NCH89): 2500 nM
12 |  |  | 0.05 µM | 1060 µM | 90% | 4-Mercaptopyridine (4'-chloro-2,2':6',2''-terpyridine)platinum (II) Nitrate [listing 2 of 2 here] | Activity [6]: 110%; Activity (Thioredoxin reductase [7]): 60%; Activity (Thioredoxin reductase [8]): 50%; Activity [9]: 200%; Activity [10]: 180%; Activity (Thioredoxin reductase [11]): 50%; Activity [12]: 220%; Activity (Thioredoxin reductase [13]): 30%; Activity [14]: 260%; Activity (Thioredoxin reductase [15]): 90%; Activity (Thioredoxin reductase [16]): 5%; Activity (Thioredoxin reductase [17]): 160%; Activity [18]: 180%; Activity (Thioredoxin reductase [19]): 110%; Activity (Thioredoxin reductase [20]): 130%; Activity [21]: 220%; Activity (Thioredoxin reductase [22]): 80%; Activity [23]: 90%; Activity [24]: 90%
